Measured values as given in PMC5940269 (The Journal of Experimental Medicine, 2018).
Read-outs that look alike come from different tables or passages of the source.

Tests used:
WT or NOMID BMMs = assay: mRNA stability; type: cell-based, mouse; conditions: LPS 3 h then 1 µg/ml actinomycin D plus inhibitor
How it was run: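 WT and NOMID BMMs were stimulated with 100 ng/ml LPS for 3 h, then exposed simultaneously to 1 µg/ml actinomycin D and test compound, MK2 inhibitor or IKK2 inhibitor. Cells were lysed at 0, 2, 4 or 6 h. After RNA extraction and reverse transcription, SYBR green qPCR tracked decay of IL-1β, IL-6, NLRP3 and TNF-α mRNA. Triplicates, ≥3 independent experiments.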

SCW-induced arthritis = assay: Streptococcal cell wall; type: in vivo, rat; conditions: for paw swelling: oral gavage 2×/day from day 9, CDD-450 5 or 10 mg/kg, CDD-110 1.5 mg/kg
How it was run: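 Adult female Lewis rats (180 g) received SCW preparation i.p. at 15 mg/kg, and acute paw edema was tracked on days 2–8. Paw volume was measured by plethysmometer every other day to day 21, and hind paws were scanned by µCT at day 21.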

p38α–PRAK = p38α–PRAK (Homo sapiens, UniProt Q16539); assay: p38α–MK2 and p38α–PRAK assays; type: biochemical
Sequence of p38α–PRAK (Q16539 whole entry): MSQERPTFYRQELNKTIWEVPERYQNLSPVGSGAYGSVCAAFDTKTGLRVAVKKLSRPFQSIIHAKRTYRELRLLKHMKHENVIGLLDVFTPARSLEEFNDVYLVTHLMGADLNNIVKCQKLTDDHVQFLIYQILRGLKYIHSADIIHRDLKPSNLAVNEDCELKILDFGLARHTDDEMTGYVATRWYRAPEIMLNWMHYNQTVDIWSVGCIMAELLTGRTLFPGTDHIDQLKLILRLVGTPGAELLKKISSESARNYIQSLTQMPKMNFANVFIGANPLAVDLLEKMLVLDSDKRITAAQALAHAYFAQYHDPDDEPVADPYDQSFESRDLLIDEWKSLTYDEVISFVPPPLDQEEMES
Sequence of p38α–PRAK (Q8IW41 whole entry partner): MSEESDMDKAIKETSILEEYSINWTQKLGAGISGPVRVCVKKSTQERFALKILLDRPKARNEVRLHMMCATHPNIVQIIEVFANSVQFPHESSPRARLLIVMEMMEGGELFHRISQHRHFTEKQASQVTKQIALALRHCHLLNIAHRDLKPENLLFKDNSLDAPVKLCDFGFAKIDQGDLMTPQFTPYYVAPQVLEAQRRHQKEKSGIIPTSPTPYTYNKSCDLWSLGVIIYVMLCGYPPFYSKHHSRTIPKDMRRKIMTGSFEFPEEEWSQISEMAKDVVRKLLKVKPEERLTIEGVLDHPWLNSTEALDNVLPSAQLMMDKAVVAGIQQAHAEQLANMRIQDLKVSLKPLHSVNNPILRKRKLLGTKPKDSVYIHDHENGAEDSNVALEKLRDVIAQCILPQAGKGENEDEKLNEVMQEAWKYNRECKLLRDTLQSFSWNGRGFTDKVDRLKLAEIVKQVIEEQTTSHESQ

p38α–ATF2 = assay: p38α–MK2 and p38α–ATF2 assays; type: biochemical
p38α–MK2 complex = assay: Surface plasmon resonance analysis of p38α binding to immobilized MK2; conditions: 10 nM p38α, immobilized GST-MK2
193 kinases = assay: Kinase selectivity across the human kinome; type: biochemical; conditions: CDD-450 tested at 5 µM
p38β = p38β (Homo sapiens, UniProt Q15759); assay: Kinase selectivity, p38β; type: biochemical; conditions: CDD-450 tested at 5 µM
Sequence of p38β (Q15759 whole entry): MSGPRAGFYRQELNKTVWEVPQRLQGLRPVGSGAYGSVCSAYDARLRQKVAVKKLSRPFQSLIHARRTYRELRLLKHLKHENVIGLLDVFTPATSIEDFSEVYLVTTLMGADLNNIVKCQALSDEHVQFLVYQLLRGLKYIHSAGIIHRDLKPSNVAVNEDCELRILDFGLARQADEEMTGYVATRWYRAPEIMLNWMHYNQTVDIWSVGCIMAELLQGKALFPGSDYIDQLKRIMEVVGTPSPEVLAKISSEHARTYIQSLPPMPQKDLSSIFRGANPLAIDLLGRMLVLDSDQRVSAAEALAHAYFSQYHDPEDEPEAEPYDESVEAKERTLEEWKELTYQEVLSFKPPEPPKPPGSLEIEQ

[1] = test system: WT and NOMID bone marrow macrophages (BMMs); assay: qPCR/Western analysis of LPS-induced expression in BMMs; type: cell-based, mouse; conditions: for IL-18 expression: in vitro
How it was run: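 WT and NOMID BMMs were preincubated 1 h with test compound or IKK2 inhibitor (0.5% DMSO final), then given 100 ng/ml LPS for 3 or 8 h. Transcripts were measured by SYBR green qPCR after RNA extraction and reverse transcription. Protein (NLRP3, pro-caspase-1) was measured by Western blot of RIPA lysates. Triplicates, ≥3 independent experiments.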

MK2 phosphorylation = assay: Western blot of LPS-stimulated MK2 phosphorylation in BMMs; type: cell-based, mouse; conditions: 10 µM CDD-450, 100 ng/ml LPS, WT BMMs
WT and NOMID BMMs = assay: IL-1β secretion by LPS-primed BMMs; type: cell-based, mouse; conditions: 100 ng/ml LPS 3 h; WT cells plus 15 µM nigericin 30 min
How it was run: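 BMMs were derived over ~5 d in 1:10 CMG 14-12 supernatant (M-CSF source), plated at 10^4/well and kept 24 h. They were pretreated 1 h with vehicle (0.5% DMSO final), test compound or IKK2 inhibitor, then given 100 ng/ml LPS for 3 h without a media change. WT cells then received 15 µM nigericin for 30 min. IL-1β in conditioned media was measured by ELISA; triplicates, ≥3 independent experiments.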

[2] = test system: NLRP3 inflammasome / caspase-1; assay: Microscopic analysis of active caspase-1; type: cell-based, mouse; conditions: LPS-primed cells, 15 µM nigericin with 10 µM CDD-450, 30 min
How it was run: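 BMMs were plated at 5 × 10^4/well for 24 h, primed with 100 ng/ml LPS for 3 h, then treated 30 min with 10 µM test compound and/or 15 µM nigericin. Active caspase-1 was labelled with FLICA FAM-YVAD-FMK (30 min, 37°C). Cells were washed, fixed in 10% buffered formalin and DAPI-counterstained, then imaged by fluorescence microscopy with image analysis.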

[3] = Cytotoxicity at efficacious concentrations; type: cell-based; conditions: efficacious concentrations tested in this study; not depicted
[4] = test system: LPS-induced TNF-α expression; assay: LPS-induced TNF-α production in mice fed inhibitor chow; type: in vivo; conditions: CDD-450 chow 1,000 ppm; LPS 0.025 mg/kg for 1 h
How it was run: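 Eight-week-old WT female mice (six/group) were fed normal chow or inhibitor chow (1,000 or 516 ppm). At the indicated weeks they were challenged i.v. with Salmonella typhosa LPS, 0.025 mg/kg in saline. Blood was collected by cardiac puncture 60 min later, and serum TNF-α was measured by ELISA.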

[5] = Body weight of WT mice on CDD-450 chow; type: in vivo
NOMID^c mice = assay: NOMID^c mice; type: in vivo; conditions: CDD-450 chow
How it was run: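 Nlrp3fl(D301N)/+;Cre-ERTM mice (C57BL/6) were given tamoxifen i.p., 75 mg/kg every other day, three times weekly for 2 wk; Cre-ERTM littermates were controls. Three-month-old mice received normal or compound chow from 3 d before tamoxifen. Body weight (10–11/group) and survival (12–13/group) were scored every 2–3 d. Endpoint was 4 wk later: decalcified 5-µm bone sections were TRAP-stained and osteoclasts counted on trabecular and cortical surfaces (4–6 mice/group).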

WT BMMs = assay: Osteoclast formation in vitro induced by RANKL; type: cell-based, mouse; conditions: 50 ng/ml RANKL for 4 d
How it was run: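 WT BMMs were plated at 5 × 10^3/well in 1:50 CMG supernatant plus RANKL with DMSO or test compound for 4 d, medium changed every other day, at 37°C, 5% CO2. Cells were fixed 10 min in 3.7% formaldehyde/0.1% Triton X-100, then TRAP-stained 30 min at room temperature. TRAP+ cells with ≥3 nuclei were scored as osteoclasts. Triplicates, ≥3 independent experiments.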

[6] = test system: human PBMC from CAPS patients and healthy control; assay: IL-1β production and mRNA stability in human PBMC; type: cell-based
How it was run: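 Human PBMC from a CAPS patient or healthy control. For secretion, cells were cultured 16 h at 32°C or 37°C with DMSO or test compound, or with 100 ng/ml LPS for 16 h at 37°C, and IL-1β in conditioned media was measured by ELISA. For mRNA stability, cells got 10 ng/ml LPS for 3 h, then 1 µg/ml actinomycin D plus inhibitor, were lysed at 0–6 h and analysed by SYBR qPCR. Triplicates, ≥2 independent experiments.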

RA synovial fibroblasts = assay: IL-1β-induced responses in synovial fibroblasts from an RA patient; type: cell-based, human
How it was run: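 Synovial fibroblasts from an RA patient were preincubated 1 h with inhibitors, then given 10 ng/ml IL-1β for 3 h, with transcripts measured by qPCR. For mRNA stability, IL-1β was added for 3 h, then 1 µg/ml actinomycin D plus test compound or IKK2 inhibitor, with cells lysed at 0, 2, 4 or 6 h. For p-MK2 (Thr334) Western blot, cells had 1 h preincubation with 10 µM test compound before IL-1β. Triplicates, ≥2 independent experiments.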

[7] = test system: LPS-induced production of TNF-α, IL-1β and IL-6; assay: LPS-induced cytokine production in various in vitro systems and animal models; type: cell-based
How it was run: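 U937 premonocytic cells, grown in RPMI 1640 with 10% FBS, were differentiated with 20 ng/ml PMA for 24 h. They were pretreated with vehicle or test compound, then stimulated with 100 ng/ml LPS for 4 h. TNF-α, IL-1β and IL-6 were measured in conditioned media.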

U937 cells = assay: LPS-stimulated phosphorylation of signaling proteins in U937 cells; type: cell-based, human
How it was run: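 U937 cells were differentiated into macrophages with 20 ng/ml PMA for 24 h. They were pretreated 1 h with vehicle (0.5% DMSO final) or test compound, then stimulated with 100 ng/ml LPS. Phosphorylation of signalling proteins was assessed by Western blotting, ELISA or MesoScale kits.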

Pharmacokinetics = assay: Pharmacokinetics; parameters: species or system mice, rats, and dogs; conditions: in vivo
cardiac hERG channel = cardiac hERG channel (Homo sapiens, UniProt Q12809); assay: hERG channel inhibition
Sequence of cardiac hERG channel (Q12809 whole entry): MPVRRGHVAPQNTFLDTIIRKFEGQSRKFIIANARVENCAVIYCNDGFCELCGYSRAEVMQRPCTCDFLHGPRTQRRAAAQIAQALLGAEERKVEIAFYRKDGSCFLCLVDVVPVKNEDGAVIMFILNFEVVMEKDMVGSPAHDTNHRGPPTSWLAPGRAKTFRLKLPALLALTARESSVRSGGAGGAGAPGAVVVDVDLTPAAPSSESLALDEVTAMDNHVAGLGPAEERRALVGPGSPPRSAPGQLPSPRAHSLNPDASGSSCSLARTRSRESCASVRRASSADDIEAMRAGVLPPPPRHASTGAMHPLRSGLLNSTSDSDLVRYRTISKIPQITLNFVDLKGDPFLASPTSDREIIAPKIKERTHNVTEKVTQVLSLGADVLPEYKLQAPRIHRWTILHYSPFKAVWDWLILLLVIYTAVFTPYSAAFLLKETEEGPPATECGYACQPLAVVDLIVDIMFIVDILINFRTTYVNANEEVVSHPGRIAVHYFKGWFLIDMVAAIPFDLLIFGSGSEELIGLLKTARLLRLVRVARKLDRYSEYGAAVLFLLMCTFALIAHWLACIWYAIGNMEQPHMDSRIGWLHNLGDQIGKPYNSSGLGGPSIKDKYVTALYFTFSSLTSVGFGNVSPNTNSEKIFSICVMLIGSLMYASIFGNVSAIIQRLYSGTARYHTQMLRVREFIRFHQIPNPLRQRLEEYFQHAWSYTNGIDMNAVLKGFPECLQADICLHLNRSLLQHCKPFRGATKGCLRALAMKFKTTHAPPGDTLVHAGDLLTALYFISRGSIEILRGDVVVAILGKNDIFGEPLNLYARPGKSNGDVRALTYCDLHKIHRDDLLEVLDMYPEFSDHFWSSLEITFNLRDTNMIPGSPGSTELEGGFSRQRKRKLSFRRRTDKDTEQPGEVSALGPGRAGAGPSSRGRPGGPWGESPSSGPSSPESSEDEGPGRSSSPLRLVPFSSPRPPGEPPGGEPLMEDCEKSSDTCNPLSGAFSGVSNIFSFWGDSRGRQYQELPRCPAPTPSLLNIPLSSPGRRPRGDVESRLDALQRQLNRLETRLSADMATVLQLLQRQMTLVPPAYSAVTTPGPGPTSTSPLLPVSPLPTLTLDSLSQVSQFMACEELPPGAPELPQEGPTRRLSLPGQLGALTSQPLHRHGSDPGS

[8] = In vivo tolerability, 14 consecutive days oral gavage; conditions: rat
[9] = 100 ng/ml LPS, inhibitor preincubated 1 h
[10] = 10 ng/ml IL-1β 3 h then actinomycin D

Cc1ccc(-c2ccc3c(ccc4sc5c(c43)NC[C@@H](C)NC5=O)n2)cn1 [PF-3644022, reference compound]
degradation of IL-1β mRNA (WT or NOMID BMMs): promoted the degradation | degradation of TNF-α mRNA (WT or NOMID BMMs): promoted the degradation

CNC(=O)c1ccc(C)c(-n2c(C)cc(OCc3ccc(F)cc3F)c(Br)c2=O)c1 [CDD-110, reference compound]
paw swelling (SCW-induced arthritis): inhibited

Cc1cnc(-c2ccnc(C(C)(C)O)n2)cc1-n1c(C)cc(OCc2ncc(F)cc2F)c(Cl)c1=O [CDD-450]
fold more potent in inhibiting p38α–MK2 than p38α–PRAK (p38α–PRAK): at least 700 × | fold more potent in inhibiting p38α–MK2 than p38α–ATF2 (p38α–ATF2): at least 700 × | stabilization of the p38α–MK2 complex (increased t1/2) relative to p38α–MK2 alone (p38α–MK2 complex): 47.5 × | potency differential for inhibiting the 193 kinases tested (193 kinases): > 350 × | cross-reactivity on p38β (p38β): crossed over | NLRP3 expression ([1]; 100 ng/ml LPS): no effect | IL-18 expression ([1]; 100 ng/ml LPS): no direct effect | LPS-induced IL-1β mRNA expression [1, 9]: inhibited | LPS-induced IL-6 mRNA expression [1, 9]: inhibited | LPS-induced TNF-α mRNA expression [1, 9]: inhibited | expression of NLRP3 interacting partners ASC, caspase-1 and NEK7 ([1]; not depicted): no effect | LPS-stimulated MK2 phosphorylation at 15 and 30 min (MK2 phosphorylation): inhibited | LPS-stimulated MK2 phosphorylation at 180 min (MK2 phosphorylation): little effect | decay of NLRP3 mRNA (WT or NOMID BMMs): no effect | degradation of IL-1β mRNA (WT or NOMID BMMs): promoted the degradation | degradation of IL-6 mRNA (WT or NOMID BMMs): promoted the degradation | IL-1β secretion by LPS-primed WT and NOMID BMMs (WT and NOMID BMMs): inhibited | nigericin-induced activation of caspase-1 (fluorescent foci) [2]: no effect | cytotoxicity [3]: not cytotoxic | persistence of efficacy in blocking LPS-induced TNF-α expression after dosing [4]: up to 4 wk | tolerability of concomitant exposure to CDD-450 chow and tamoxifen ([5]; WT mice): not well tolerated | body weight of WT mice, CDD-450 chow versus normal chow ([5]; no tamoxifen): gained body weight undistinguishably | body weight of WT mice, CDD-450 chow plus tamoxifen, compared with normal chow ([5]; tamoxifen for 2 wk): lost body weight | body weight loss of NOMID^c mice versus untreated NOMID^c mice (NOMID^c mice): lost significantly less body weight | increased number of osteoclasts on trabecular and cortical bone surfaces (NOMID^c mice): prevented | skin lesions and death over the 7-wk period (NOMID^c mice; untreated: ∼35% skin lesions, 20% died): neither occurred | in vitro osteoclast formation induced by RANKL (WT BMMs): inhibited | IL-1β mRNA instability in human PBMC ([6]; 10 ng/ml LPS 3 h then actinomycin D): promoted | LPS-stimulated IL-1β secretion by healthy control PBMC ([6]; 100 ng/ml LPS 16 h at 37°C): reduced | IL-1β secretion by CAPS PBMC ([6]; 16 h at 32°C, spontaneous): reduced | degradation of TNF-α mRNA induced by LPS in human PBMC ([6]; not depicted): accentuated | IL-1β mRNA levels induced by IL-1β (RA synovial fibroblasts; 10 ng/ml IL-1β 3 h): decreased | degradation of TNF-α mRNA induced by IL-1β (RA synovial fibroblasts; [10]): accentuated | loss of IL-1β transcripts (RA synovial fibroblasts; [10]): accelerated | MK2 phosphorylation induced by IL-1β (RA synovial fibroblasts; 10 µM CDD-450, 10 ng/ml IL-1β): blocked | IC50 ([7]; read-out: IC50, LPS-induced production of IL-1β): 1 to 10 nM | IC50 ([7]; read-out: IC50, LPS-induced production of IL-6): ~100 nM | IC50 ([7]; read-out: IC50, LPS-induced production of TNF-α): 1 to 10 nM | LPS activation of the ERK1/2 pathway (U937 cells): no inhibitory effect | LPS activation of the JNK pathway (U937 cells): no inhibitory effect | MK2 phosphorylation induced by LPS (U937 cells): blocked | joint destruction, 3D µCT reconstruction (SCW-induced arthritis; 5 mg/kg CDD-450 2×/day): joint protective effects | paw swelling (SCW-induced arthritis): inhibited | bone mineral density (SCW-induced arthritis; µCT at day 21): preserved | half-life (Pharmacokinetics): long | volume of distribution (Pharmacokinetics): high | oral bioavailability (Pharmacokinetics; po): high | inhibition of the cardiac hERG channel (cardiac hERG channel): did not inhibit | well tolerated exposure relative to the predicted Cmax efficacious exposure [8]: > 30 ×

CN1CCN(c2cc(C(=O)Nc3ccc4c(c3)-c3c(c(C(N)=O)nn3-c3ccc(F)cc3)CC4)c(Cl)cn2)CC1 [PHA-408, reference compound]
NLRP3 expression ([1]; 100 ng/ml LPS): decreased | IL-18 expression ([1]; 100 ng/ml LPS): decreased | LPS-induced IL-1β mRNA expression [1, 9]: inhibited | IL-1β secretion by LPS-primed WT and NOMID BMMs (WT and NOMID BMMs): inhibited
